Inhibition data for one compound are collected here from ChEMBL document CHEMBL4321879, “Novel Class of Colony-Stimulating Factor 1 Receptor Kinase Inhibitors Based on an o-Aminopyridyl Alkynyl Scaffold as Potential Treatment for Inflammatory Disorders” (J Med Chem, 2020).

In assay [1] the target is Activated CDC42 kinase 1 (Homo sapiens) (UniProt Q07912). Nature of the assay: Inhibition of recombinant human N-terminal GST-tagged ACK1 (1 to 389 residues) expressed in baculovirus infected Sf21 insect cells at 1000 nM using poly (Glu, Tyr)4:1 as substrate measured after 1 hr by ELISA relative to control. The method in brief: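 Recombinant kinase was incubated with compound in reaction buffer containing 5 μM ATP, in wells precoated with poly(Glu,Tyr) 4:1, for 1 h at 37 °C. Phosphorylation was detected by ELISA.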

Assay [2] concerns the target Platelet-derived growth factor receptor beta (Homo sapiens) (UniProt P09619). Nature of the assay: Inhibition of recombinant human N-terminal His6-tagged PDGFRbeta (557 to end residues) expressed in baculovirus infected Sf21 insect cells at 100 nM using poly (Glu, Tyr)4:1 as substrate measured after 1 hr by ELISA relative to control. The method, boiled down: (§1)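 ELISA kinase assay: recombinant kinase added to wells precoated with poly(Glu,Tyr)4:1 and incubated with compound in reaction buffer containing 5 μM ATP, 37 °C for 1 h; wells then washed before antibody detection.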

Assay [3] deals with Insulin-like growth factor 1 receptor (Homo sapiens) (UniProt P08069). The experiment in a line: Inhibition of recombinant human N-terminal His6-tagged IGF1R (959 to end residues) expressed in baculovirus infected Sf21 insect cells at 100 nM using poly (Glu, Tyr)4:1 as substrate measured after 1 hr by ELISA relative to control. The method in brief: as §1
For assay [4], the target named is Macrophage colony-stimulating factor 1 receptor (Mus musculus) (UniProt P09581). The experiment in a line: Inhibition of CSF1R in CSF1-stimulated mouse RAW264.7 cells assessed as reduction in AKT phosphorylation preincubated for 6 hrs followed by CSF1 stimulation and measured after 20 mins by Western blot analysis. The format is cell-based. The method, boiled down:
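RAW264.7 cells were plated in six-well plates overnight, treated with compound for 6 h, then stimulated with CSF-1 100 ng/mL for 20 min. Lysates were normalized by BCA, run on 10% SDS-PAGE, and blotted with antibodies to phospho-CSF1R (Tyr723), CSF1R, phospho-Akt (Ser473), Akt and actin.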

Sequence of Activated CDC42 kinase 1 (Homo sapiens) (Q07912 whole entry, looked up, the tested form may be a part): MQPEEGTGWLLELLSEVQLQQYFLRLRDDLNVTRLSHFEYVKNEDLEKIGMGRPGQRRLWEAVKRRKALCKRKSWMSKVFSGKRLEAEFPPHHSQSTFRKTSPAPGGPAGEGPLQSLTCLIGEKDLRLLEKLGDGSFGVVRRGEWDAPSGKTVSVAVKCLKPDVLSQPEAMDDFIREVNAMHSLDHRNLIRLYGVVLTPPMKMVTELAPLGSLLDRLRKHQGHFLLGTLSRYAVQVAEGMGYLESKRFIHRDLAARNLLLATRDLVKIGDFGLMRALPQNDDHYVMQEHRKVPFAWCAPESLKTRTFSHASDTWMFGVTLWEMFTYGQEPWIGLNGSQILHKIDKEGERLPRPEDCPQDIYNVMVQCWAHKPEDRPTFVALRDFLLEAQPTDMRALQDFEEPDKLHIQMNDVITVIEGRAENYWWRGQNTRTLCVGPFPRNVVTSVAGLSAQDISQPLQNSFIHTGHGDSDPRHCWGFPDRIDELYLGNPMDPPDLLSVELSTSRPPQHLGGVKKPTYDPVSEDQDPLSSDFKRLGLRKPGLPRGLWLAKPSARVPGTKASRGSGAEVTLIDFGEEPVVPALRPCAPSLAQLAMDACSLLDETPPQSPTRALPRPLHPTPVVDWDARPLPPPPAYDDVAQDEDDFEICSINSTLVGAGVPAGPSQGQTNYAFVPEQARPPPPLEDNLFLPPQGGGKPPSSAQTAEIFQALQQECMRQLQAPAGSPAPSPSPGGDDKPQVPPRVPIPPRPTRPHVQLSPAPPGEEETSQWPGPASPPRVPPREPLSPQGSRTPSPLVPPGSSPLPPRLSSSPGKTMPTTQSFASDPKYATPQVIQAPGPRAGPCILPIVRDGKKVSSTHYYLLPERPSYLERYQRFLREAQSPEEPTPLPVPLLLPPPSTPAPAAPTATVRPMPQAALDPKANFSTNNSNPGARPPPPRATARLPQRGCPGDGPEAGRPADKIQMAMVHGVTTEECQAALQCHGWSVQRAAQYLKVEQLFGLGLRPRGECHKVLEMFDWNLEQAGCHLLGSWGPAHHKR
Sequence of Macrophage colony-stimulating factor 1 receptor (Mus musculus) (P09581 whole entry): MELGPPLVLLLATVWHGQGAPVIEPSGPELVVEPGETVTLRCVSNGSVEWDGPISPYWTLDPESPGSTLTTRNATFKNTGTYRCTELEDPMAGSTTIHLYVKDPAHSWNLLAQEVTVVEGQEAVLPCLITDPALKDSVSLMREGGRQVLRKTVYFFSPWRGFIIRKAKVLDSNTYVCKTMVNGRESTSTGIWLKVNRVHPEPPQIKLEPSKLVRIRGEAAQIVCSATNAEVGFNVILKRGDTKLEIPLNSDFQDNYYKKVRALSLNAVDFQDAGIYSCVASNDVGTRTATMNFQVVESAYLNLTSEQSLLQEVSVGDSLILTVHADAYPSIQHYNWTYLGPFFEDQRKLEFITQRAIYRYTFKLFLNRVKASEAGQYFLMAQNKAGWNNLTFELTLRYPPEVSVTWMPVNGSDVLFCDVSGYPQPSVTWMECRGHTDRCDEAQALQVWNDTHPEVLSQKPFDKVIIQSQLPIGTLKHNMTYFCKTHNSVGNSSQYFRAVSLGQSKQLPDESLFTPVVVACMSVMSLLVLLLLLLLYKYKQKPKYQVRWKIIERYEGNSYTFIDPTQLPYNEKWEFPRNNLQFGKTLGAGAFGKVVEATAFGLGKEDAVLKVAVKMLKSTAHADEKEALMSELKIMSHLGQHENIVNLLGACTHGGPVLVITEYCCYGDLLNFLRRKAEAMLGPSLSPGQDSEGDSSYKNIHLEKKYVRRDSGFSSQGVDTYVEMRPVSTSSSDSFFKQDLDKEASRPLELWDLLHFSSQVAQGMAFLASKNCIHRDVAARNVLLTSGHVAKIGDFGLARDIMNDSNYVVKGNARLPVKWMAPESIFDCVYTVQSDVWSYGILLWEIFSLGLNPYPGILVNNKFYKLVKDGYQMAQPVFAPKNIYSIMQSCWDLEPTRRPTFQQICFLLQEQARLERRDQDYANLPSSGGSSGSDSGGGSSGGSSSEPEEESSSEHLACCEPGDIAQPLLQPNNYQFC
Sequence of Platelet-derived growth factor receptor beta (Homo sapiens) (P09619 whole entry): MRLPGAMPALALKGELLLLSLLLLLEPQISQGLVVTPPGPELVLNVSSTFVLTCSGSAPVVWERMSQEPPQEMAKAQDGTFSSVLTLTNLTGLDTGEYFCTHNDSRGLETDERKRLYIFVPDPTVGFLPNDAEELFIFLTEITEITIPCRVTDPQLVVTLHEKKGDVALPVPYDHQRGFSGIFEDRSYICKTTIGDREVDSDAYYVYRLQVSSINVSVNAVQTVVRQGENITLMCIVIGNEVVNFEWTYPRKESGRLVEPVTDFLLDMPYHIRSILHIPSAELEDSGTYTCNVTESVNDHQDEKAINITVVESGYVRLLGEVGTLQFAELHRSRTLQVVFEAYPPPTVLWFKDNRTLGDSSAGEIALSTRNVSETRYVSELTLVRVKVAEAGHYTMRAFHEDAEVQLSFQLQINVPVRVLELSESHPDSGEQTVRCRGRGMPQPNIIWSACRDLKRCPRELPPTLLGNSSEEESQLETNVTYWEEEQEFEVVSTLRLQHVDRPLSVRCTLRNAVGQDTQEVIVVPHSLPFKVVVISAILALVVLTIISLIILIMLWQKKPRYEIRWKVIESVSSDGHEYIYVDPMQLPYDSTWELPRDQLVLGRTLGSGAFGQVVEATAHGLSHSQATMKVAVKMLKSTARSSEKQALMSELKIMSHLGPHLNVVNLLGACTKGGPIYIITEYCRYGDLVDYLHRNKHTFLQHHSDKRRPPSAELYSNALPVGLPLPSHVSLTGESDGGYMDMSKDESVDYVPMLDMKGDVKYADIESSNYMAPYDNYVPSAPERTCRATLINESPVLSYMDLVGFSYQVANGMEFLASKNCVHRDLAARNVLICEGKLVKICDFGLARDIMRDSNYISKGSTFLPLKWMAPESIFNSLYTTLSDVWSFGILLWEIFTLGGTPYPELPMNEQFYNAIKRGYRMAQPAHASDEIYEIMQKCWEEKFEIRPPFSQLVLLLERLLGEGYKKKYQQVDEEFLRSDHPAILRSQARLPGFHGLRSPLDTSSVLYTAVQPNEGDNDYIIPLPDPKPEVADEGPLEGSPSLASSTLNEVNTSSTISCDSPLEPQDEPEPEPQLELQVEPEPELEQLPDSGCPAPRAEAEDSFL
Sequence of Insulin-like growth factor 1 receptor (Homo sapiens) (P08069 31-736 limits assumed): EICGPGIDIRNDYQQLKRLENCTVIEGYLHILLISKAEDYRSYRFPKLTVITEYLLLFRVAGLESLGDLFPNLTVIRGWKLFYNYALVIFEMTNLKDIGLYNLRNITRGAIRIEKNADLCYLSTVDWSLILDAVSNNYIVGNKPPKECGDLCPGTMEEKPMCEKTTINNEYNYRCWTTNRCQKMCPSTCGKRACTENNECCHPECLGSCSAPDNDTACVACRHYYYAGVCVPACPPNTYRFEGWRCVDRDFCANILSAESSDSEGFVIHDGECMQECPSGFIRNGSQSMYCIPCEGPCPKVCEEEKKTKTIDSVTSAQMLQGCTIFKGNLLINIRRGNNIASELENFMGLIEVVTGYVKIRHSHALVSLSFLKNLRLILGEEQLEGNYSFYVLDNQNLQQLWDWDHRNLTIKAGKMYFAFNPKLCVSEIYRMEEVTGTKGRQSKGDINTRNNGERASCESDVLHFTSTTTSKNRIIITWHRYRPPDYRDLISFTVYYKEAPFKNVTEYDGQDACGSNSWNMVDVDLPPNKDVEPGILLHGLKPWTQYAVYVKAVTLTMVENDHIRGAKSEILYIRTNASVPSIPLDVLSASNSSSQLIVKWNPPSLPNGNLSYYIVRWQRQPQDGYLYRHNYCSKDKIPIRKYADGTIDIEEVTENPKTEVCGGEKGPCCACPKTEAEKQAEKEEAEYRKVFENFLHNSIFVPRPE
Sequence of Insulin-like growth factor 1 receptor (Homo sapiens) (P08069 741-1367 limits assumed): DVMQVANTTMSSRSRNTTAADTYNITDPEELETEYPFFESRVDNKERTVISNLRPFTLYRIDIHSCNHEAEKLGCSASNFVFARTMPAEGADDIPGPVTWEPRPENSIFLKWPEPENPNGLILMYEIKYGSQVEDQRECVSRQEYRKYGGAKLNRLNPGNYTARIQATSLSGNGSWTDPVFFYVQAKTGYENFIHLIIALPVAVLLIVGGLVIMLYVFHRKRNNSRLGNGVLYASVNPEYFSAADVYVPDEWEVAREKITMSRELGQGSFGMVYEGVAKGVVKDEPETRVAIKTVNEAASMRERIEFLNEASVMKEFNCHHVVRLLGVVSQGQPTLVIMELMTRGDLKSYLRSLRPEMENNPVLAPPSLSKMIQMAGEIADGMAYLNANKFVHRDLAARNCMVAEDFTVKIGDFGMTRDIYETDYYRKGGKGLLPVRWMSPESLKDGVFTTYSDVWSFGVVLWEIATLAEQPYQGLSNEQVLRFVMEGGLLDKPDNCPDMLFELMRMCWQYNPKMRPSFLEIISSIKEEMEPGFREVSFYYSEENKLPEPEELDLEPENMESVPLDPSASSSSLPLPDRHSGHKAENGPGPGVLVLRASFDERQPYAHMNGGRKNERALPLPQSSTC

As to `Cc1ccc(C(=O)Nc2ccc(Cl)cc2)cc1C#Cc1cc(-c2cnn(C)c2)cnc1N`, the inhibition in assay [1] is 30.9%; in assay [2], 70.5%; in assay [3], 0%; in assay [4], “Dose-dependent effect”.
